Among the data in ChEMBL document CHEMBL1139252, “Inhibition of purple acid phosphatase with alpha-alkoxynaphthylmethylphosphonic acids” (Bioorg Med Chem Lett, 2009) are IC50 values, retold here.

By IC50 is commonly meant the concentration needed to halve the response being measured. Higher therefore signals a need for much substance.

The nature of assay [1]: Inhibition of pig PAP at pH 4.9. More on the design: species or system Sus scrofa. In short, it runs like this:
(§1)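 Each enzyme was run at its own pH optimum: red kidney bean PAP at pH 6.2 and pig PAP at pH 4.9. IC50 values were determined experimentally. Separate inhibition constants were derived for binding to the free enzyme and to the enzyme–substrate complex.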

Assay [2] concerns the target T1, Fe(3+)-Zn(2+) purple acid phosphatase (Phaseolus vulgaris, UniProt P80366).
T1 sequence (P80366 whole entry): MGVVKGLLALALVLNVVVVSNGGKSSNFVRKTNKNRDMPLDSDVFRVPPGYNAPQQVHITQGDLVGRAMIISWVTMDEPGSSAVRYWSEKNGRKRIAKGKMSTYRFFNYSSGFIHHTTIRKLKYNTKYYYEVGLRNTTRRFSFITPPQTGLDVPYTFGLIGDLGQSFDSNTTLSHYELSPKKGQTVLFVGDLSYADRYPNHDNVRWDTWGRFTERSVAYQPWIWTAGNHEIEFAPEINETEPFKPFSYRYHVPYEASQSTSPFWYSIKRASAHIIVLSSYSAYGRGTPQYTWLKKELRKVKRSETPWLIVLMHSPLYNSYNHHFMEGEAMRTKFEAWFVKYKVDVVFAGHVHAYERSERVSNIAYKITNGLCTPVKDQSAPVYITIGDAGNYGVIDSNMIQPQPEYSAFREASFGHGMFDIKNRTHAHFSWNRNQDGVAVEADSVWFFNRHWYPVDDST
Kind of assay: Inhibition of red kidney bean PAP at pH 6.2. In outline:
as §1

Assay [3] in a line: Inhibition of human PAP.

As to `CCCCCCOC(c1cccc2ccccc12)P(=O)(O)O` (racemic), the IC50 was 430 µM in assay [1] and 1000 µM in assay [2]. In assay [3], `O=C(c1ccccc1)C(C(=O)c1ccccc1)(c1cccc2ccccc12)P(=O)(O)O` registered an IC50 of 1.4 µM.

Consider `CCCCCCCCOC(c1cccc2ccccc12)P(=O)(O)O` (racemic), for which the figures for the IC50 in assay [1] and in assay [2] were 30 µM and 100 µM, respectively. In turn, `O=P(O)(O)C(O)c1cccc2ccccc12` (stereo not given) registered an IC50 in assay [2] of 5000 µM. This counts as millimolar. As to `O=P(O)(O)Cc1cccc2ccccc12`, the values for the IC50 in assay [3] and in assay [2] were 30 µM and more than 7000 µM, respectively.

As to `CCCCCCCCCCOC(c1cccc2ccccc12)P(=O)(O)O` (racemic), the IC50 in assay [1] was determined as 20 µM; in assay [2], 8 µM.
